In the library only some 1.5% were active in any assay of this set; here they are far more common.
S100A4 MyoIIA = S100A4-myosin IIA interaction inhibition. S100A4/TAMRA-MyoIIA peptide fluorescence polarization. inhibition, % at 10.7 µM. P26447. hit rate 0.14% among 360,000. AID 652163;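 active = mean inhibition of at least 70% across replicates, with every replicate also reaching that level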
Target sequence (P26447 whole entry, looked up): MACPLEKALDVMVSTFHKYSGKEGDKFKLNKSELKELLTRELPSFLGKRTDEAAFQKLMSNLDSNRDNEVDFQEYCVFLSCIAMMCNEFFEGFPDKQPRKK
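Material: S100A4 monomer (human). Medium: Calcium-containing HEPES buffer, pH 7.2. Probe or stimulus: labelled myosin peptide probe, 5 nM. Compound dosing: one concentration per compound. Timing: polarization read 5 min after assay mix addition, stable 5–60 min. Benchmarks: DMSO as neutral control, TFP as positive control.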
PKA-R2B act = activates the human PKA-R2B holoenzyme complex; hit rate 0.079% among 340,000; P22694+P31323; PKA-R2B holoenzyme dissociation, Cy5-IP20 fluorescence polarization; R2B truncated from residue 108, S112A mutant; 0% DMSO only, 100% 113 µM cGMP; activation, % at 11.4 µM;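 active = activation above a cutoff set at the mean over all compounds plus 3 SD, cut at about 18% in these data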;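 also: higher means more holoenzyme dissociation and a rise in polarization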
CRFR2-BP antag = CRF-BP/CRF-R2 complex antagonism | inhibition, % at 11.8 µM | hit rate 0.59% among 350,000 | HEK293 CRF-R2/CRF-BP, CRF-induced calcium fluorescence;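 active = inhibition of the ligand-induced calcium signal above about 50% at the single tested concentration, limit read from the data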
PKA-R1A activ = activators of PKA-R1A complex; P00514+P68181; PKA-R1A dissociation, Cy5-IP20 fluorescence polarization; scaled: DMSO 0%, 113 µM cGMP 100%; activation, % at 11.4 µM; hit rate 0.083% among 340,000; AID 504707;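 active = percent activation above the mean of all tested compounds plus 3 SD, cut at about 19% in these data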;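 also: higher means more PKAc released from R1A so a rise in polarization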
SIRT5 block = blocks human SIRT5 desuccinylation of peptide. Q9NXA8. Purified SirT5, succinyl-peptide AMC, trypsin-coupled fluorescence. inhibition, % at 15 µM. hit rate 1.1% among 330,000. AID 652115; in the data active = inhibition above about 15%
Target sequence (Q9NXA8 whole entry, looked up): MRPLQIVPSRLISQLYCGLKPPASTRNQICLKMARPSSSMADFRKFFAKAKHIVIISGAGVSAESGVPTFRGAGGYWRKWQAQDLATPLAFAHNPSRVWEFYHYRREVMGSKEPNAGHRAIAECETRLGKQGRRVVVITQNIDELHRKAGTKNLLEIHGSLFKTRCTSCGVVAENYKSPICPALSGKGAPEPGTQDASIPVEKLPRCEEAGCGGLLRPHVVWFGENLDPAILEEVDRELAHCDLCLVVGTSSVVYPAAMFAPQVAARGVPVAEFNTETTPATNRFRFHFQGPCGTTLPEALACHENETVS
The depositor's hits bear a star; . = not tested or not shown.

SMILES	S100A4 MyoIIA	PKA-R2B act	CRFR2-BP antag	PKA-R1A activ	SIRT5 block
CN(C)CCNc1nc(-c2ccccc2)nnc1C(F)(F)F	.	6	-8	-10	.
O=C(c1ccc(F)cc1)C1CCN(Cc2ccccc2F)CC1	-3	-4	58*	-11	.
CCCCCCCCCSc1n[nH]c(N)n1	.	-5	69*	-3	.
CN1CCN(C(=O)C[C@@H]2CC[C@@H]3[C@H](COc4ccc(NC(=O)c5cscn5)cc4C(=O)N3C)O2)CC1	-1	.	.	.	0
COc1ccc(CN(C)C[C@H]2Oc3ccc(NC(=O)Nc4ccc(C(F)(F)F)cc4)cc3C(=O)N([C@@H](C)CO)C[C@@H]2C)cc1	-2	.	.	.	-2
COCC(=O)N[C@@H]1C=C[C@H](CC(=O)NCc2ccccc2OC)O[C@@H]1CO	-5	.	.	.	-6
CCCN1C(=O)/C(=C\C=C2\N(CC)c3ccccc3C2(C)C)SC1=S	-43	-5	-214	0	-3
CCOC(=O)c1sc(NC(=O)CSc2n[nH]c(-c3ccncc3)n2)c(C#N)c1C	.	2	70*	4	.
CC1CCN(C(=O)c2[nH]cnc2C(=O)N[C@@H](C)C(=O)OCc2ccccc2)CC1	138*	-19	4	-4	.
O=C(NC1CCC1)[C@H]1N[C@H]2c3ccc(-c4cccc(F)c4)c(=O)n3C[C@H]2[C@@H]1CO	3	.	.	.	-17
CCC(=O)N1C[C@H](C)[C@@H](OC)CN(C)C(=O)c2cc(NC(=O)NC3CCCC3)ccc2OC[C@@H]1C	7	.	.	.	-1
COCC(=O)N1C[C@H](C)[C@@H](OC)CN(C)C(=O)c2cc(NC(=O)NC(C)C)ccc2OC[C@@H]1C	47	.	.	.	4
C[C@H]1CN([C@@H](C)CO)S(=O)(=O)c2ccc(-c3ccncc3)cc2O[C@H]1CN(C)C(=O)CC1CC1	-19	.	.	.	0
C[C@@H]1CC=C[C@@H]2[C@H]1C(=O)N(Cc1ccccc1)[C@H]2c1cccc(C#Cc2ccccc2)c1	-5	3	5	2	-5
Cc1ccc(C(=O)n2nc(-n3cccc3)c3c(C)cc(C)nc32)cc1	-6	-8	10	-1	26*
Cc1ccccc1-c1ccc([C@@H]2[C@@H](CO)N3CCCCN(C(=O)Nc4ccc(F)cc4)C[C@@H]23)cc1	-3	.	.	.	15*
O=C(NCc1ccc2c(c1)OCO2)c1c(F)c(F)c(F)c(F)c1F	.	-8	61*	-8	.
Cc1ccc(S(=O)(=O)Nc2ccc3c(c2)C(=O)N([C@H](C)CO)C[C@@H](C)[C@H](CN(C)C(=O)Nc2ccc(C(F)(F)F)cc2)OCCCC[C@@H](C)O3)cc1	-2	.	.	.	16*
Cc1noc(C)c1NC(=O)N(C)C[C@H]1Oc2ccc(NS(=O)(=O)c3ccc(F)cc3)cc2CC(=O)N([C@@H](C)CO)C[C@H]1C	-8	.	.	.	-2
COc1cc(/C=C2\CCCc3c2nc2ccccc2c3C(=O)O)cc(Br)c1O	4	-9	-12	-1	2
Cc1ccc(S(=O)(=O)/N=C2/NC(=O)/C(=C\c3ccco3)S2)cc1	.	-11	34	7	.
Cc1ccc(S(=O)(=O)N[C@H]2C=C[C@H](CC(=O)O)O[C@@H]2CO)cc1	122*	.	.	.	7
COc1ccccc1NC(=O)N1C[C@H]2[C@@H](c3ccccc31)[C@H](CO)N2Cc1ccccc1F	0	.	.	.	-2
CC(=O)N(C)C[C@H]1Oc2cc(-c3cccnc3)ccc2S(=O)(=O)N([C@@H](C)CO)C[C@H]1C	5	.	.	.	0
O=C(O)c1cc(O)c2c(c1)C(=O)c1cccc(O)c1C2=O	1	5	-41	-17	18*
COc1ccccc1CNC(=O)C(NS(=O)(=O)c1cccc2nsnc12)C(C)C (stereo not drawn)	4	11	8	-1	19*
CCOC(=O)C1CCN(c2nc3cc(OC)ccc3cc2C#N)CC1	.	-3	57*	8	.
CNc1ccc(Br)cc1C(O)c1ccccc1 (stereo not drawn)	-6	6	21	2	37*
